The results in this text go back to ChEMBL document CHEMBL3593186, “Synthesis, β-hematin inhibition studies and antimalarial evaluation of dehydroxy isotebuquine derivatives against Plasmodium berghei” (Bioorg Med Chem, 2015).

Series [1] is described as follows: Inhibition of haemozoin formation using hemin chloride assessed as beta-hematin formation at 5 to 100 uM after 48 hrs. In kind it is physicochemical. The essentials:
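Hemin chloride (4 mM in DMSO) was mixed with compound in DMSO at 100–5 µM, in triplicate. Water or DMSO served as controls. β-Hematin formation was started with 0.2 M acetate buffer, pH 4.4, and run for 48 h at 37 °C. The pellet was washed with DMSO, dissolved in 0.2 N NaOH, diluted 1:2 in 0.1 N NaOH and read at 405 nm, giving % inhibition of haemozoin formation.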

Series [2] relates to Plasmodium berghei. The experiment in a line: Antimalarial activity against chloroquine susceptible Plasmodium berghei ANKA infected in Balb-C mouse assessed as host survival days at 20 mg/kg, ip qd for 4 days (reference value: 6.80 +/- 0.70 days). In kind it is functional.
For series [3], the system named is Plasmodium berghei. As to the kind of experiment: Antimalarial activity against chloroquine susceptible Plasmodium berghei ANKA infected in Balb-C mouse assessed as reduction of parasitemia at 20 mg/kg, ip qd for 4 days by Giemsa staining (reference value: 65.20 +/- 2.58%). The arrangement: scale not given: the % may be the effect or the level left. The format is functional.

For the next series, the system named is Mus musculus. The experiment in a line: Toxicity in chloroquine susceptible Plasmodium berghei ANKA infected Balb-C mouse at 20 mg/kg, ip qd for 4 days. The format is organism-based. The note with it: in vivo, 96 h.
The subject of series [4] is Plasmodium berghei. The experiment in a line: Antimalarial activity against chloroquine susceptible Plasmodium berghei ANKA infected in Balb-C mouse assessed as host survival days at 25 mg/kg, ip qd for 4 days (reference value: 6.80 +/- 0.70 days). In kind it is functional.
The subject of series [5] is Plasmodium berghei. The experiment in a line: Antimalarial activity against chloroquine susceptible Plasmodium berghei ANKA infected in Balb-C mouse assessed as reduction of parasitemia at 25 mg/kg, ip qd for 4 days by Giemsa staining (reference value: 65.20 +/- 2.58%). The format is functional.

For `Cl.Clc1ccc2c(Nc3ccc(CN4CCOCC4)c(-c4ccccc4)c3)ccnc2c1`, in series [1], the “inhibition (INH)” value is on record as 98.04%. The Survival in the series on Plasmodium berghei [2] amounted to 23.2 days. Further, the Activity with Plasmodium berghei [3] came to 6.5%.
Consider `Cl.Clc1ccc2c(Nc3ccc(CN4CCCCC4)c(-c4ccccc4)c3)ccnc2c1`, for which the “inhibition (INH)” value in series [1] was 97.08%. For the same molecule, the Survival in the series on Plasmodium berghei [2] turned out to be 28.4 days. For the same molecule, the Activity with Plasmodium berghei [3] was 1.8%; in the series with Mus musculus, “Non-toxic”.
For the molecule `Cl.Clc1ccc(-c2cc(Nc3ccnc4cc(Cl)ccc34)ccc2CN2CCOCC2)cc1`, in series [1], the “inhibition (INH)” value is 2.03%.
Regarding `Cl.Clc1ccc(-c2cc(Nc3ccnc4cc(Cl)ccc34)ccc2CN2CCCCC2)cc1`, in series [1], the “inhibition (INH)” value was 97.21%. Further, in the series on Plasmodium berghei [2], the Survival was determined as 26 days. For the same molecule, the Activity in the series with Plasmodium berghei [3] is reported as 7.3%.
Turning to `Cl.Clc1ccc(-c2cc(Nc3ccnc4cc(Cl)ccc34)ccc2CN2CCCC2)cc1`, in series [1], the “inhibition (INH)” value is 97.25%. Also, the Survival in the series with Plasmodium berghei [2] is 27.3 days. The results for the Activity in the series with Plasmodium berghei [3] and in the series on Mus musculus were 2% and “Non-toxic”, respectively.
Take `CCN(CC)Cc1ccc(Nc2ccnc3cc(Cl)ccc23)cc1-c1ccccc1.Cl`: in series [1], the “inhibition (INH)” value is listed as 98.45%. For the same molecule, the Survival in the series with Plasmodium berghei [2] turned out to be 25.2 days. For the same molecule, the Activity with Plasmodium berghei [3] came out at 3.2%.
On to `CCN(CC)CCCC(C)Nc1ccnc2cc(Cl)ccc12` (stereo unspecified) [CHLOROQUINE], for which, in series [1], the “inhibition (INH)” value was 98.57%. In addition, the Survival with Plasmodium berghei [4] was determined as 29.4 days. For the same molecule, the Parasitemia with Plasmodium berghei [5] came to 0.6%.
`Cl.Clc1ccc2c(Nc3ccc(CN4CCCC4)c(-c4ccccc4)c3)ccnc2c1`: in series [1], the “inhibition (INH)” value came to 98.49%. Further, the Survival in the series on Plasmodium berghei [2] amounted to 28.6 days. Besides, the Activity in the series with Plasmodium berghei [3] is listed as 2.1%; with Mus musculus it was “Non-toxic”.
For `CN1CCN(Cc2ccc(Nc3ccnc4cc(Cl)ccc34)cc2-c2ccc(Cl)cc2)CC1.Cl`, the “inhibition (INH)” value in series [1] is 1.61%.
